Active and inactive are the calls of the source. The rule behind the calls is not given here. Starred links: 1 amine or outer side, 2 acyl side, 3 side chain; linkers in the order of their positions; H or OH if unused. Non-standard residues stand in square brackets, D forms with d. Residues, ends and D or L forms follow the SMILES beside them. X1 = O=C(O)[C@@H]1Cc2ccccc2CN1[C@H](N[*:1])C(=O)[*:2]; 2Thi = N[C@@H](Cc1cccs1)C(=O)O; Cha = N[C@@H](CC1CCCCC1)C(=O)O; Cit = NC(=O)NCCC[C@H](N)C(=O)O; Phg = N[C@H](C(=O)O)c1ccccc1; Tle = CC(C)(C)[C@H](N)C(=O)O; Nva = CCC[C@H](N)C(=O)O; Abu = CC[C@H](N)C(=O)O

These results are taken from ChEMBL document CHEMBL1773037, “Evaluation of superior BACE1 cleavage sequences containing unnatural amino acids” (Bioorg Med Chem, 2011).

Chain of Beta-secretase 1 (Homo sapiens) (P56817 whole entry): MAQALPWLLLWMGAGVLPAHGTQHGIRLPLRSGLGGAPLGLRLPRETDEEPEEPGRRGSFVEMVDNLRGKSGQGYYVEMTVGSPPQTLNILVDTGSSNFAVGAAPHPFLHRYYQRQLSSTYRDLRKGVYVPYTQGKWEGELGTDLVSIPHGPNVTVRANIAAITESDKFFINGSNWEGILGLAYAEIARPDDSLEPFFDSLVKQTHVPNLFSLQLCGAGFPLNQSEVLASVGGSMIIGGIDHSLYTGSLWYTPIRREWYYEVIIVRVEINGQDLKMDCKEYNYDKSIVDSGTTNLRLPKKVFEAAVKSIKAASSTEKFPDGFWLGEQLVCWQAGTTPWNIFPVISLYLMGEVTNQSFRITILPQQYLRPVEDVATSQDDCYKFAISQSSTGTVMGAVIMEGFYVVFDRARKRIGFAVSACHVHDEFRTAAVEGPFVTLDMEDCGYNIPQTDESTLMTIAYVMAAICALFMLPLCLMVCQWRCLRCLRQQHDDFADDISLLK

The first assay has as its target Beta-secretase 1 (Homo sapiens) (UniProt P56817). The experiment in a line: Activity of recombinant BACE assessed as substrate cleavage at 300 uM after 3 hrs by HPLC analysis. The method in brief: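 Individually synthesized, purified substrates at 300 µM in 40 mM AcONa buffer, pH 4.5, 37 °C. rBACE1 used at 60 nM (P1, P4 substrates), 30 nM (P2, P3 substrates) or 10 nM (P1' substrates and the dodecapeptide). Aliquots taken at 0, 1 and 3 h, quenched with 7 M GuHCl, and the decrease in each substrate peak monitored by HPLC.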
For the molecule `CC[C@H](C)[C@H](N)C(=O)N[C@@H](CO)C(=O)N[C@@H](CCC(=O)O)C(=O)N[C@H](C(=O)N[C@@H](CC(N)=O)C(=O)N[C@@H](CC(C)C)C(=O)N[C@@H](CC(=O)O)C(=O)N[C@@H](C)C(=O)N[C@@H](CCC(=O)O)C(=O)N[C@@H](Cc1ccccc1)C(=O)N[C@@H](CCCNC(=N)N)C(=O)N[C@@H](Cc1cnc[nH]1)C(N)=O)[C@@H](C)CC` (H-ISEINLDAEFRH-NH2), the outcome was Active.

As for `CC[C@H](C)[C@H](N)C(=O)N[C@@H](CO)C(=O)N[C@@H](CCC(=O)O)C(=O)N[C@H](C(=O)N[C@@H](CC(N)=O)C(=O)N[C@@H](CC(=O)O)C(=O)N[C@@H](CC(=O)O)C(=O)N[C@@H](C)C(=O)N[C@@H](CCC(=O)O)C(=O)N[C@@H](Cc1ccccc1)C(=O)N[C@@H](CCCNC(=N)N)C(=O)N[C@@H](Cc1cnc[nH]1)C(N)=O)C(C)C` (H-ISEVNDDAEFRH-NH2), the result was Active.

For `CC[C@H](C)[C@H](N)C(=O)N[C@@H](CO)C(=O)N[C@@H](CCC(=O)O)C(=O)N[C@H](C(=O)N[C@@H](CC(N)=O)C(=O)N[C@@H](CCSC)C(=O)N[C@@H](CC(=O)O)C(=O)N[C@@H](C)C(=O)N[C@@H](CCC(=O)O)C(=O)N[C@@H](Cc1ccccc1)C(=O)N[C@@H](CCCNC(=N)N)C(=O)N[C@@H](Cc1cnc[nH]1)C(N)=O)C(C)C` (H-ISEVNMDAEFRH-NH2), the outcome was Active.

The target is the same in another assay. The experiment in a line: Activity of recombinant BACE assessed as retention time of substrate by HPLC method.
For the molecule `CC[C@H](C)[C@H](N)C(=O)N[C@@H](CO)C(=O)N[C@@H](CCC(=O)O)C(=O)N[C@H](C(=O)N[C@@H](CC(N)=O)C(=O)N[C@@H](CC(C)C)C(=O)N[C@@H](CC(=O)O)C(=O)N[C@@H](C)C(=O)N[C@@H](CCC(=O)O)C(=O)N[C@@H](Cc1ccccc1)C(=O)N[C@@H](CCCNC(=N)N)C(=O)N[C@@H](Cc1cnc[nH]1)C(N)=O)[C@@H](C)CC` (H-ISEINLDAEFRH-NH2), the retention time was found to be 0.517 h.

On to `CC[C@H](C)[C@H](N)C(=O)N[C@@H](CO)C(=O)N[C@@H](CCC(=O)O)C(=O)N[C@H](C(=O)N[C@@H](CCCNC(N)=O)C(=O)N[C@@H](CC(C)C)C(=O)N[C@@H](CC(=O)O)C(=O)N[C@@H](C)C(=O)N[C@@H](CCC(=O)O)C(=O)N[C@@H](Cc1ccccc1)C(=O)N[C@@H](CCCNC(=N)N)C(=O)N[C@@H](Cc1cnc[nH]1)C(N)=O)C(C)C` (H-ISEV[Cit]LDAEFRH-NH2), for which the retention time was 0.482 h.

With `CC[C@H](C)[C@H](N)C(=O)N[C@@H](CO)C(=O)N[C@@H](CCC(=O)O)C(=O)N[C@H](C(=O)N[C@H](C(=O)N[C@@H](CC(C)C)C(=O)N[C@@H](CC(=O)O)C(=O)N[C@@H](C)C(=O)N[C@@H](CCC(=O)O)C(=O)N[C@@H](Cc1ccccc1)C(=O)N[C@@H](CCCNC(=N)N)C(=O)N[C@@H](Cc1cnc[nH]1)C(N)=O)c1ccccc1)C(C)C` (H-ISEV[Phg]LDAEFRH-NH2), the retention time amounted to 0.541 h.

As for `CC[C@H](C)[C@H](N)C(=O)N[C@@H](CO)C(=O)N[C@@H](CCC(=O)O)C(=O)N[C@H](C(=O)N[C@H](C(=O)N[C@@H](CC(C)C)C(=O)N[C@@H](CC(=O)O)C(=O)N[C@@H](C)C(=O)N[C@@H](CCC(=O)O)C(=O)N[C@@H](Cc1ccccc1)C(=O)N[C@@H](CCCNC(=N)N)C(=O)N[C@@H](Cc1cnc[nH]1)C(N)=O)C(C)(C)C)C(C)C` (H-ISEV[Tle]LDAEFRH-NH2), the retention time amounted to 0.531 h.

In the case of `CC[C@H](C)[C@H](N)C(=O)N[C@@H](CO)C(=O)N[C@@H](CCC(=O)O)C(=O)N[C@@H](Cc1cccs1)C(=O)N[C@@H](CC(N)=O)C(=O)N[C@@H](CC(C)C)C(=O)N[C@@H](CC(=O)O)C(=O)N[C@@H](C)C(=O)N[C@@H](CCC(=O)O)C(=O)N[C@@H](Cc1ccccc1)C(=O)N[C@@H](CCCNC(=N)N)C(=O)N[C@@H](Cc1cnc[nH]1)C(N)=O` (H-ISE[2Thi]NLDAEFRH-NH2), the retention time turned out to be 0.533 h.

As for `CC[C@H](NC(=O)[C@H](CCC(=O)O)NC(=O)[C@H](CO)NC(=O)[C@@H](N)[C@@H](C)CC)C(=O)N[C@@H](CC(N)=O)C(=O)N[C@@H](CC(C)C)C(=O)N[C@@H](CC(=O)O)C(=O)N[C@@H](C)C(=O)N[C@@H](CCC(=O)O)C(=O)N[C@@H](Cc1ccccc1)C(=O)N[C@@H](CCCNC(=N)N)C(=O)N[C@@H](Cc1cnc[nH]1)C(N)=O` (H-ISE[Abu]NLDAEFRH-NH2), the retention time worked out at 0.47 h.

On to `CC[C@H](C)[C@H](N)C(=O)N[C@@H](CO)C(=O)N[C@@H](CCC(=O)O)C(=O)N[C@@H](CC1CCCCC1)C(=O)N[C@@H](CC(N)=O)C(=O)N[C@@H](CC(C)C)C(=O)N[C@@H](CC(=O)O)C(=O)N[C@@H](C)C(=O)N[C@@H](CCC(=O)O)C(=O)N[C@@H](Cc1ccccc1)C(=O)N[C@@H](CCCNC(=N)N)C(=O)N[C@@H](Cc1cnc[nH]1)C(N)=O` (H-ISE[Cha]NLDAEFRH-NH2), for which the retention time turned out to be 0.592 h.

As to `CC[C@H](C)[C@H](N)C(=O)N[C@@H](CO)C(=O)N[C@@H](CCC(=O)O)C(=O)N[C@@H](CCCNC(N)=O)C(=O)N[C@@H](CC(N)=O)C(=O)N[C@@H](CC(C)C)C(=O)N[C@@H](CC(=O)O)C(=O)N[C@@H](C)C(=O)N[C@@H](CCC(=O)O)C(=O)N[C@@H](Cc1ccccc1)C(=O)N[C@@H](CCCNC(=N)N)C(=O)N[C@@H](Cc1cnc[nH]1)C(N)=O` (H-ISE[Cit]NLDAEFRH-NH2), the retention time was 0.438 h.

In the case of `CC[C@H](C)[C@H](N)C(=O)N[C@@H](CO)C(=O)N[C@@H](CCC(=O)O)C(=O)N[C@H](C(=O)N[C@@H](CC(N)=O)C(=O)N[C@@H](CC(C)C)C(=O)N[C@@H](CC(=O)O)C(=O)N[C@@H](C)C(=O)N[C@@H](CCC(=O)O)C(=O)N[C@@H](Cc1ccccc1)C(=O)N[C@@H](CCCNC(=N)N)C(=O)N[C@@H](Cc1cnc[nH]1)C(N)=O)c1ccccc1` (H-ISE[Phg]NLDAEFRH-NH2), the retention time stood at 0.514 h.

In the case of `CC[C@H](C)[C@H](N)C(=O)N[C@@H](CO)C(=O)N[C@@H](CCC(=O)O)C(=O)N[C@H](C(=O)N[C@@H](CC(N)=O)C(=O)N[C@@H](CC(C)C)C(=O)N[C@@H](CC(=O)O)C(=O)N[C@@H](C)C(=O)N[C@@H](CCC(=O)O)C(=O)N[C@@H](Cc1ccccc1)C(=O)N[C@@H](CCCNC(=N)N)C(=O)N[C@@H](Cc1cnc[nH]1)C(N)=O)C(C)(C)C` (H-ISE[Tle]NLDAEFRH-NH2), the retention time was 0.517 h.

With `CC[C@H](C)[C@H](N)C(=O)N[C@@H](CO)C(=O)N[C@@H](CCC(=O)O)C(=O)N[C@H](C(=O)N[C@@H](CC(N)=O)C(=O)N[C@@H](CC(C)C)C(=O)N[C@@H](CC(=O)O)C(=O)N[C@@H](C)C(=O)N[C@@H](CCC(=O)O)C(=O)N[C@@H](Cc1ccccc1)C(=O)N[C@@H](CCCNC(=N)N)C(=O)N[C@@H](Cc1cnc[nH]1)C(N)=O)N1Cc2ccccc2C[C@H]1C(=O)O` (H-ISE[X1]NLDAEFRH-NH2), the retention time was determined as 0.599 h.

Consider `CC[C@H](C)[C@H](N)C(=O)N[C@@H](CO)C(=O)N[C@@H](CCC(N)=O)C(=O)N[C@H](C(=O)N[C@@H](CC(N)=O)C(=O)N[C@@H](CC(C)C)C(=O)N[C@@H](CC(=O)O)C(=O)N[C@@H](C)C(=O)N[C@@H](CCC(=O)O)C(=O)N[C@@H](Cc1ccccc1)C(=O)N[C@@H](CCCNC(=N)N)C(=O)N[C@@H](Cc1cnc[nH]1)C(N)=O)C(C)C` (H-ISQVNLDAEFRH-NH2), for which the retention time came out at 0.469 h.

On to `CC[C@H](C)[C@H](N)C(=O)N[C@@H](CO)C(=O)N[C@@H](Cc1cccs1)C(=O)N[C@H](C(=O)N[C@@H](CC(N)=O)C(=O)N[C@@H](CC(C)C)C(=O)N[C@@H](CC(=O)O)C(=O)N[C@@H](C)C(=O)N[C@@H](CCC(=O)O)C(=O)N[C@@H](Cc1ccccc1)C(=O)N[C@@H](CCCNC(=N)N)C(=O)N[C@@H](Cc1cnc[nH]1)C(N)=O)C(C)C` (H-IS[2Thi]VNLDAEFRH-NH2), for which the retention time is 0.591 h.

Take `CC[C@H](NC(=O)[C@H](CO)NC(=O)[C@@H](N)[C@@H](C)CC)C(=O)N[C@H](C(=O)N[C@@H](CC(N)=O)C(=O)N[C@@H](CC(C)C)C(=O)N[C@@H](CC(=O)O)C(=O)N[C@@H](C)C(=O)N[C@@H](CCC(=O)O)C(=O)N[C@@H](Cc1ccccc1)C(=O)N[C@@H](CCCNC(=N)N)C(=O)N[C@@H](Cc1cnc[nH]1)C(N)=O)C(C)C` (H-IS[Abu]VNLDAEFRH-NH2): the retention time came out at 0.528 h.

Regarding `CC[C@H](C)[C@H](N)C(=O)N[C@@H](CO)C(=O)N[C@@H](CC1CCCCC1)C(=O)N[C@H](C(=O)N[C@@H](CC(N)=O)C(=O)N[C@@H](CC(C)C)C(=O)N[C@@H](CC(=O)O)C(=O)N[C@@H](C)C(=O)N[C@@H](CCC(=O)O)C(=O)N[C@@H](Cc1ccccc1)C(=O)N[C@@H](CCCNC(=N)N)C(=O)N[C@@H](Cc1cnc[nH]1)C(N)=O)C(C)C` (H-IS[Cha]VNLDAEFRH-NH2), the retention time was found to be 0.689 h.

`CCC[C@H](NC(=O)[C@H](CO)NC(=O)[C@@H](N)[C@@H](C)CC)C(=O)N[C@H](C(=O)N[C@@H](CC(N)=O)C(=O)N[C@@H](CC(C)C)C(=O)N[C@@H](CC(=O)O)C(=O)N[C@@H](C)C(=O)N[C@@H](CCC(=O)O)C(=O)N[C@@H](Cc1ccccc1)C(=O)N[C@@H](CCCNC(=N)N)C(=O)N[C@@H](Cc1cnc[nH]1)C(N)=O)C(C)C` (H-IS[Nva]VNLDAEFRH-NH2): the retention time came out at 0.567 h.

On to `CC[C@H](C)[C@H](N)C(=O)N[C@@H](CO)C(=O)N[C@H](C(=O)N[C@H](C(=O)N[C@@H](CC(N)=O)C(=O)N[C@@H](CC(C)C)C(=O)N[C@@H](CC(=O)O)C(=O)N[C@@H](C)C(=O)N[C@@H](CCC(=O)O)C(=O)N[C@@H](Cc1ccccc1)C(=O)N[C@@H](CCCNC(=N)N)C(=O)N[C@@H](Cc1cnc[nH]1)C(N)=O)C(C)C)C(C)(C)C` (H-IS[Tle]VNLDAEFRH-NH2), for which the retention time worked out at 0.588 h.

On to `CC[C@H](C)[C@H](N)C(=O)N[C@@H](CO)C(=O)N[C@H](C(=O)N[C@H](C(=O)N[C@@H](CC(N)=O)C(=O)N[C@@H](CC(C)C)C(=O)N[C@@H](CC(=O)O)C(=O)N[C@@H](C)C(=O)N[C@@H](CCC(=O)O)C(=O)N[C@@H](Cc1ccccc1)C(=O)N[C@@H](CCCNC(=N)N)C(=O)N[C@@H](Cc1cnc[nH]1)C(N)=O)C(C)C)N1Cc2ccccc2C[C@H]1C(=O)O` (H-IS[X1]VNLDAEFRH-NH2), for which the retention time turned out to be 0.628 h.

For `CCC[C@H](N)C(=O)N[C@@H](C)C(=O)N[C@@H](CCC(=O)O)C(=O)N[C@@H](Cc1ccccc1)C(=O)N[C@@H](CCCNC(=N)N)C(=O)N[C@@H](Cc1cnc[nH]1)C(N)=O` (H-[Nva]AEFRH-NH2), the retention time amounted to 0.269 h.
